Assay [1] can be described thus: Cytotoxicity against human 518A2 cells after 96 hrs by sulforhodamine B assay. Format: functional, cell-based. Particulars: 518A2, 96 h. A digest of the protocol:
(§1)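 Human tumour cell lines in 96-well plates, exposed to test compounds for 96 h, then read by colorimetric sulforhodamine B staining. Viable cells are expressed as % of untreated controls. IC50 is taken from dose–response curves, top concentration 30 µM, as the mean of at least three independent experiments (variation generally 10%). Compounds are given as DMSO solutions or as an aqueous liposomal formulation.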
On the technique in general: Sulforhodamine B stains cellular protein and so reports cell mass.

For assay [2], the system named is A-431. In words: Cytotoxicity against human A431 cells after 96 hrs by sulforhodamine B assay. It counts as functional, cell-based. Conditions: A-431, 96 h. A digest of the protocol: as §1
Assay [3] can be described thus: Cytotoxicity against human A253 cells after 96 hrs by sulforhodamine B assay. Format: functional, cell-based. Particulars: A253, 96 h. A digest of the protocol:
as §1

Assay [4] concerns FaDu. In words: Cytotoxicity against human FADU cells after 96 hrs by sulforhodamine B assay. It counts as functional, cell-based. A digest of the protocol: as §1
In assay [5] the test system is A549. The assay is described as follows: Cytotoxicity against human A549 cells after 96 hrs by sulforhodamine B assay. Particulars: A549, 96 h. It counts as functional, cell-based. A digest of the protocol: as §1
The test system of assay [6] is A2780. The assay is described as follows: Cytotoxicity against human A2780 cells after 96 hrs by sulforhodamine B assay. Particulars: A2780, 96 h. It counts as functional, cell-based. In a few lines: as §1
For assay [7], the system named is DLD-1. In words: Cytotoxicity against human DLD1 cells after 96 hrs by sulforhodamine B assay. Format: functional, cell-based. Particulars: DLD-1, 96 h. In a few lines:
as §1

Assay [8] has as its system HCT-8. In words: Cytotoxicity against human HCT8 cells after 96 hrs by sulforhodamine B assay. It counts as functional, cell-based. Conditions: HCT-8, 96 h. A digest of the protocol: as §1
Assay [9] relates to HCT-116. The assay is described as follows: Cytotoxicity against human HCT116 cells after 96 hrs by sulforhodamine B assay. Format: functional, cell-based. Particulars: HCT-116, 96 h. A digest of the protocol: as §1
The subject of assay [10] is HT-29. The assay is described as follows: Cytotoxicity against human HT-29 cells after 96 hrs by sulforhodamine B assay. It counts as functional, cell-based. Conditions: HT-29, 96 h. A digest of the protocol: as §1
For assay [11], the system named is SW480. The assay is described as follows: Cytotoxicity against human SW480 cells after 96 hrs by sulforhodamine B assay. Format: functional, cell-based. Particulars: SW480, 96 h. In a few lines: as §1
The test system of assay [12] is 8505C. The assay is described as follows: Cytotoxicity against human 8505C cells after 96 hrs by sulforhodamine B assay. It counts as functional, cell-based. In a few lines:
as §1

The subject of assay [13] is SW-1736. In words: Cytotoxicity against human SW1736 cells after 96 hrs by sulforhodamine B assay. It counts as functional, cell-based. Conditions: SW-1736, 96 h. A digest of the protocol: as §1
In assay [14] the test system is MCF7. In words: Cytotoxicity against human MCF7 cells after 96 hrs by sulforhodamine B assay. Format: functional, cell-based. Particulars: MCF7, 96 h. In a few lines:
as §1

Assay [15] is described as follows: Cytotoxicity against human liposarcoma cells after 96 hrs by sulforhodamine B assay. Format: functional, cell-based. In a few lines: as §1
The test system of assay [16] is A2780. The assay is described as follows: Induction of apoptosis in human A2780 cells assessed as floating cells at IC90 concentration after 24 hrs by Trypan blue exclusion test. It counts as functional, cell-based. A digest of the protocol:
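A2780 ovarian cancer cells treated for 24 h. Floating cells are collected and scored by trypan-blue exclusion: apoptotic cells exclude the dye, necrotic cells stain blue.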

The test system of assay [17] is SW480. The assay is described as follows: Induction of apoptosis in human SW480 cells assessed as DNA ladder formation at IC90 concentration after 24 hrs by DNA gel electrophoresis analysis. It counts as functional, cell-based. In a few lines:
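SW480 colon cancer cells treated for 24 h. Floating cells are collected, and DNA is analysed by gel electrophoresis for endonuclease-generated fragment laddering.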

The next assay relates to A2780 (Homo sapiens). The assay is described as follows: Induction of apoptosis in human A2780 cells assessed as floating cells at IC90 concentration after 24 hrs by Trypan blue exclusion test.
The subject of the next assay is SW480 (Homo sapiens). The assay is described as follows: Induction of apoptosis in human SW480 cells assessed as DNA ladder formation at IC90 concentration after 24 hrs by DNA gel electrophoresis analysis.
Another assay has as its system 518A2. The assay is described as follows: Cytotoxicity against human 518A2 cells at 30 uM after 96 hrs by sulforhodamine B assay. It counts as functional, cell-based. In a few lines:
(§2)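 Growth inhibition at the highest tested concentration, 30 µM, after 96 h exposure in 96-well plates. Read by SRB staining as % viable cells relative to untreated controls, from at least three independent experiments.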

Assay [18] deals with A-431. The assay is described as follows: Cytotoxicity against human A431 cells at 30 uM after 96 hrs by sulforhodamine B assay. It counts as functional, cell-based. A digest of the protocol:
as §2

A further assay relates to A253. In words: Cytotoxicity against human A253 cells at 30 uM after 96 hrs by sulforhodamine B assay. It counts as functional, cell-based. A digest of the protocol:
as §2

Assay [19] relates to FaDu. In words: Cytotoxicity against human FADU cells at 30 uM after 96 hrs by sulforhodamine B assay. It counts as functional, cell-based. A digest of the protocol:
as §2

Assay [20] relates to A549. In words: Cytotoxicity against human A549 cells at 30 uM after 96 hrs by sulforhodamine B assay. Format: functional, cell-based. A digest of the protocol:
as §2

The test system of assay [21] is A2780. In words: Cytotoxicity against human A2780 cells at 30 uM after 96 hrs by sulforhodamine B assay. It counts as functional, cell-based. A digest of the protocol:
as §2

For assay [22], the system named is DLD-1. The assay is described as follows: Cytotoxicity against human DLD1 cells at 30 uM after 96 hrs by sulforhodamine B assay. It counts as functional, cell-based. In a few lines: as §2
For assay [23], the system named is HCT-8. In words: Cytotoxicity against human HCT8 cells at 30 uM after 96 hrs by sulforhodamine B assay. It counts as functional, cell-based. In a few lines:
as §2

Assay [24] deals with HCT-116. In words: Cytotoxicity against human HCT116 cells at 30 uM after 96 hrs by sulforhodamine B assay. It counts as functional, cell-based. In a few lines: as §2
Assay [25] concerns HT-29. In words: Cytotoxicity against human HT-29 cells at 30 uM after 96 hrs by sulforhodamine B assay. Format: functional, cell-based. A digest of the protocol: as §2
Assay [26] relates to SW480. The assay is described as follows: Cytotoxicity against human SW480 cells at 30 uM after 96 hrs by sulforhodamine B assay. Format: functional, cell-based. A digest of the protocol: as §2
For assay [27], the system named is 8505C. In words: Cytotoxicity against human 8505C cells at 30 uM after 96 hrs by sulforhodamine B assay. It counts as functional, cell-based. A digest of the protocol: as §2
The test system of assay [28] is SW-1736. In words: Cytotoxicity against human SW1736 cells at 30 uM after 96 hrs by sulforhodamine B assay. Format: functional, cell-based. In a few lines: as §2
The subject of assay [29] is MCF7. The assay is described as follows: Cytotoxicity against human MCF7 cells at 30 uM after 96 hrs by sulforhodamine B assay. It counts as functional, cell-based. A digest of the protocol: as §2
For another assay, the species on record is Homo sapiens. The assay is described as follows: Cytotoxicity against human liposarcoma cells at 30 uM after 96 hrs by sulforhodamine B assay. It counts as functional, cell-based. In a few lines:
as §2

Molecules are shown by their SMILES. The source made the active and inactive calls. The calls are words filed in the database; no cut-off is given here.

For orientation: IC50 means the concentration that inhibits the measured activity by half. High values mean lower potency, low ones higher potency. As for `C=C(C)[C@@H]1CC[C@]2([C@@H]3OC(=O)C=C3N(C)C)CC[C@]3(C)[C@H](CC[C@@H]4[C@@]5(C)CC[C@H](OC(C)=O)C(C)(C)[C@@H]5CC[C@]43C)[C@@H]12`, the IC50 worked out at 4.8 µM in assay [1]; 3.3 µM with A-431 [2]; 4.9 µM in assay [3]; 3.8 µM with FaDu [4]; 6.1 µM with A549 [5]; 2.6 µM in the assay with A2780 [6]. Besides, the IC50 in the assay on DLD-1 [7] was 3.6 µM; in the assay on HCT-8 [8], 1.7 µM; in the assay with HCT-116 [9] it was 3.2 µM; in the assay on HT-29 [10], 5.7 µM; in the assay with SW480 [11], 2.2 µM; in the assay with 8505C [12], 3.1 µM. Moreover, the IC50 in the assay on SW-1736 [13] stood at 2.9 µM; with MCF7 [14], 6.9 µM; in [15] it was 5.3 µM. Further, the outcome in the assay on A2780 [16], in the assay on SW480 [17], in the assay with A2780 (Homo sapiens) and with SW480 (Homo sapiens) was Active.

As to `C=C(C)[C@@H]1CC[C@]2([C@H](O)C#CC(=O)OC)CC[C@]3(C)[C@H](CC[C@@H]4[C@@]5(C)CC[C@H](OC(C)=O)C(C)(C)[C@@H]5CC[C@]43C)[C@@H]12`, the IC50 in [1] is 5.9 µM; in assay [3] it was 2.7 µM; in [15], 4.2 µM. Also, the result in the assay with A2780 [16], with SW480 [17], in the assay on A2780 (Homo sapiens) and with SW480 (Homo sapiens) was Active.

As for `C=C(C)[C@@H]1CC[C@]2([C@H](O)C#Cc3ccccc3)CC[C@]3(C)[C@H](CC[C@@H]4[C@@]5(C)CC[C@H](OC(C)=O)C(C)(C)[C@@H]5CC[C@]43C)[C@@H]12`, the inhibition entry in the assay with 518A2, in the assay on A-431 [18], in the assay on A253, with FaDu [19], in the assay with A549 [20] and with A2780 [21] was “inactive” in each case. In addition, the inhibition entry with DLD-1 [22], with HCT-8 [23], in the assay on HCT-116 [24], in the assay on HT-29 [25], in the assay on SW480 [26] and in the assay with 8505C [27] was “inactive” throughout. Further, the inhibition result with SW-1736 [28], in the assay with MCF7 [29] and in the assay listed under Homo sapiens was “inactive” each time.

For the origin of these results see ChEMBL document CHEMBL1250553, “Synthesis, cytotoxicity and liposome preparation of 28-acetylenic betulin derivatives” (Bioorg Med Chem, 2010).
